Experimental data as given in ChEMBL document CHEMBL5316351, “Development of a Covalent Inhibitor of c-Jun N-Terminal Protein Kinase (JNK) 2/3 with Selectivity over JNK1” (J Med Chem, 2023).
pIC50, pKd: −log10 of the molar value. Values belong to the compound of their own block, whether it stands above or below them. The source made the active and inactive calls. The calls are words filed in the database; no cut-off is given here.

Tests used:
[1] = molecular target: T1, Mitogen-activated protein kinase 8 (Homo sapiens, UniProt P45983); experiment: Inhibition of His-tagged human recombinant JNK1 expressed in insect cells incubated for 1 hr in presence of ATP by Z'-Lyte assay; parameters: species or system Insect cell
[2] = molecular target: T2, Mitogen-activated protein kinase 9 (Homo sapiens, UniProt P45984); experiment: Inhibition of His-tagged human recombinant JNK2 expressed in baculovirus expression system incubated for 1 hr in presence of ATP by Z'-Lyte assay
Target sequence in this assay (P45984 whole entry): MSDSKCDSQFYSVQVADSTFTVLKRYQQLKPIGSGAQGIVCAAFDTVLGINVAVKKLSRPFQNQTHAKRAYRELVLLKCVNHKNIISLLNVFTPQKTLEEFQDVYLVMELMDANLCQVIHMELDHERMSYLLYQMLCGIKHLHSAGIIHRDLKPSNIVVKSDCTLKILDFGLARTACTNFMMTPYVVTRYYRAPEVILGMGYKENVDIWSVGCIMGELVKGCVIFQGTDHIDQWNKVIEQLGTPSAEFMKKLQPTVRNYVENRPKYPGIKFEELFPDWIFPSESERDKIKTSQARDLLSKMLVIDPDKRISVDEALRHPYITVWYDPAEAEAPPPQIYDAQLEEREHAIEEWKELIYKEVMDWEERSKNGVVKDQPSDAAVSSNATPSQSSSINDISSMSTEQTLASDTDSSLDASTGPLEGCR

Homo sapiens [3] = organism: Homo sapiens; experiment: Selectivity ratio of IC50 for His-tagged human recombinant JNK1 expressed in insect cells to His-tagged human recombinant JNK2 expressed in baculovirus expression system
In short: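 Z′-Lyte kinase assays of JNK1 and JNK2 with 100 μM ATP and 1 h compound incubation. Fixed time point IC50 was determined in duplicate. The selectivity ratio is JNK1 IC50 over JNK2 IC50.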

MM1.S [4] = experiment: Induction of apoptosis in human MM1.S cells assessed as increase in PARP cleavage at 0.5 to 2.5 uM incubated for 24 hrs by immunoblot analysis; assay type: functional, cell-based; details: dose 0.5-2.5 µM
MM1.S [5] = experiment: Induction of apoptosis in human MM1.S cells assessed as increase in caspase-3 cleavage at 0.5 to 2.5 uM incubated for 24 hrs by immunoblot analysis; assay type: functional, cell-based; details: dose 0.5-2.5 µM
MM1.S [6] = experiment: Induction of apoptosis in human MM1.S cells at 250 nM by AnnexinV/PI staining based flow cytometry; assay type: functional, cell-based
ANBL-6 [7] = experiment: Antiproliferative activity against wild type human ANBL-6 cells assessed as inhibition of cell growth incubated for 72 hrs by CellTiter-Glo luminescent assay; assay type: functional, cell-based
ANBL-6 [8] = experiment: Antiproliferative activity against Bortezomib-resistant human ANBL-6 cells assessed as inhibition of cell growth incubated for 72 hrs by CellTiter-Glo luminescent assay; assay type: functional, cell-based
[9] = molecular target: T2, Mitogen-activated protein kinase 9; experiment: Covalent binding affinity to JNK2 in human MM1.S cells incubated for 6 hrs by biotin-JNK-IN-7 probe based pull-down competition based analysis; assay type: cell-based
In short: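 MM.1S cells exposed to compound or DMSO 6 h; lysed in HEPES pH 7.4/NP-40 buffer; lysates incubated with 1 μM biotin-JNK-IN-7 overnight at 4 °C then 2 h room temperature; streptavidin pull-down 2–3 h at 4 °C; bound JNK1/JNK2 detected by western blot.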
Target sequence in this assay (P45984 whole entry, looked up): as the sequence (P45984 whole entry) above

[10] = molecular target: T2, Mitogen-activated protein kinase 9; experiment: Binding affinity to wild type N-terminal GST-tagged human recombinant JNK2 (1 to 364 residues) expressed in Escherichia coli in presence of ATP measured every 0.5 mins for 120 mins by fluorescence based analysis
Target sequence in this assay (P45984 whole entry, looked up): as the sequence (P45984 whole entry) above

[11] = molecular target: T2, Mitogen-activated protein kinase 9; experiment: Covalent binding affinity to JNK2 (unknown origin) assessed as Cys116 labelling at protein:compound concentration ratio of 1:5 incubated for 1 hr by capillary electrophoresis MS/MS analysis
In short: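 Purified JNK2 (5 μg) incubated 1 h at room temperature with 5-fold molar excess compound; intact mass by LC/MS, then trypsin digest and capillary electrophoresis-MS/MS database search for modified residue.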
Target sequence in this assay (P45984 whole entry, looked up): as the sequence (P45984 whole entry) above

[12] = molecular target: T2, Mitogen-activated protein kinase 9; experiment: Inhibition of wild type full length human JNK2 (M1 to Q382 residues) expressed in mammalian expression system at 1 uM by KinomeScan analysis
In short: (§1)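 KINOMEscan (ScanMAX) binding panel of >400 kinases, compound tested at 1 μM; reported as percent inhibition/score.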
Target sequence in this assay (P45984 whole entry, looked up): as the sequence (P45984 whole entry) above

[13] = molecular target: T3, Mitogen-activated protein kinase 14 (Homo sapiens, UniProt Q16539); experiment: Inhibition of wild type full length human p38 alpha (M1 to S360 residues) expressed in bacterial expression system at 1 uM by KinomeScan analysis; in short: as §1
Homo sapiens [14] = organism: Homo sapiens; experiment: Inhibition of CK1gamma (unknown origin) at 1 uM by KinomeScan analysis
In short: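 KINOMEscan ScanMAX panel screened at 1 μM compound.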

[15] = molecular target: T4, 1-phosphatidylinositol 3-phosphate 5-kinase (Homo sapiens, UniProt Q9Y2I7); experiment: Inhibition of wild type partial length human PIKFYVE (F1512 to C2098 residues) expressed in mammalian expression system at 1 uM by KinomeScan analysis; in short: as §1
[16] = molecular target: T2, Mitogen-activated protein kinase 9; experiment: Inhibition of JNK2 in human SUM159 cells at 1 uM by KiNativ Profiling analysis; assay type: cell-based; details: SUM159PT
In short: (§2)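 SUM159 cells treated with 1 μM compound, collected, PBS-washed and frozen; lysates probed with ATP/ADP-biotin acyl probe labelling catalytic lysine (KiNativ); protection from labelling measured.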
Target sequence in this assay (P45984 whole entry, looked up): as the sequence (P45984 whole entry) above

[17] = molecular target: T3, Mitogen-activated protein kinase 14; experiment: Inhibition of p38alpha in human SUM159 cells at 1 uM by KiNativ Profiling analysis; assay type: cell-based; details: SUM159PT
In short: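 SUM159 cells treated with 1 μM compound, then washed with PBS and frozen. Lysates were chased with a nonspecific ATP or ADP-biotin probe that labels the conserved catalytic lysine.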

SUM159PT = experiment: Inhibition of CK1gamma in human SUM159 cells at 1 uM by KiNativ Profiling analysis; assay type: cell-based; in short: as §2
[18] = molecular target: T4, 1-phosphatidylinositol 3-phosphate 5-kinase; experiment: Inhibition of PIKFYVE in human SUM159 cells at 1 uM by KiNativ Profiling analysis; assay type: cell-based; details: SUM159PT; in short: as §2
[19] = molecular target: T4, 1-phosphatidylinositol 3-phosphate 5-kinase; experiment: Inhibition of PIKFYVE in human MDA-MB-231 cells assessed as vacuole formation at 1 uM measured after 3 days by bright field microscopy; assay type: cell-based; details: time 3.0 day
In short: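 MDA-MB-231 cells (DMEM, 10% FBS) seeded, next day treated with inhibitor or DMSO; after 3 days imaged by bright-field microscopy at 20× for vacuoles.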

[20] = molecular target: T4, 1-phosphatidylinositol 3-phosphate 5-kinase; experiment: Binding affinity to wild type partial length human PIKFYVE (F1512 to C2098 residues) expressed in mammalian expression system by KdELECT kinase assay
[21] = molecular target: T4, 1-phosphatidylinositol 3-phosphate 5-kinase; experiment: Inhibition of Nano-Luc fused PIKFYVE (unknown origin) expressed in HEK293T cells pretreated for 3 hrs followed by K8-tarcer addition and measured after 1 hr by NanoBRET assay; assay type: cell-based
[22] = molecular target: T1, Mitogen-activated protein kinase 8; experiment: Inhibition of wild type full length human JNK1 expressed in mammalian expression system at 1 uM by KinomeScan analysis; in short: as §1
[23] = molecular target: Mitogen-activated protein kinase 10 (Homo sapiens) (UniProt P53779); experiment: Inhibition of human full length recombinant JNK3 at 1 uM by KinomeScan analysis; in short: as §1
MM1.S [24] = experiment: Antiproliferative activity against human MM1.S cells assessed as inhibition of cell growth rate measured after 72 hrs by CellTiter-Glo luminescent assay; assay type: functional
[25] = Antiproliferative activity against human HAP1 cells assessed as inhibition of cell growth incubated for 3 days by CellTiter-Glo luminescent assay; assay type: functional, cell-based; details: HAP1, 72 h
HAP1 = experiment: Antiproliferative activity against human HAP1 cells assessed as inhibition of cell growth incubated for 3 days in presence of VX745 by CellTiter-Glo luminescent assay; assay type: functional, cell-based; details: time 3.0 day

T4 sequence (Q9Y2I7 whole entry, the tested form may be a part): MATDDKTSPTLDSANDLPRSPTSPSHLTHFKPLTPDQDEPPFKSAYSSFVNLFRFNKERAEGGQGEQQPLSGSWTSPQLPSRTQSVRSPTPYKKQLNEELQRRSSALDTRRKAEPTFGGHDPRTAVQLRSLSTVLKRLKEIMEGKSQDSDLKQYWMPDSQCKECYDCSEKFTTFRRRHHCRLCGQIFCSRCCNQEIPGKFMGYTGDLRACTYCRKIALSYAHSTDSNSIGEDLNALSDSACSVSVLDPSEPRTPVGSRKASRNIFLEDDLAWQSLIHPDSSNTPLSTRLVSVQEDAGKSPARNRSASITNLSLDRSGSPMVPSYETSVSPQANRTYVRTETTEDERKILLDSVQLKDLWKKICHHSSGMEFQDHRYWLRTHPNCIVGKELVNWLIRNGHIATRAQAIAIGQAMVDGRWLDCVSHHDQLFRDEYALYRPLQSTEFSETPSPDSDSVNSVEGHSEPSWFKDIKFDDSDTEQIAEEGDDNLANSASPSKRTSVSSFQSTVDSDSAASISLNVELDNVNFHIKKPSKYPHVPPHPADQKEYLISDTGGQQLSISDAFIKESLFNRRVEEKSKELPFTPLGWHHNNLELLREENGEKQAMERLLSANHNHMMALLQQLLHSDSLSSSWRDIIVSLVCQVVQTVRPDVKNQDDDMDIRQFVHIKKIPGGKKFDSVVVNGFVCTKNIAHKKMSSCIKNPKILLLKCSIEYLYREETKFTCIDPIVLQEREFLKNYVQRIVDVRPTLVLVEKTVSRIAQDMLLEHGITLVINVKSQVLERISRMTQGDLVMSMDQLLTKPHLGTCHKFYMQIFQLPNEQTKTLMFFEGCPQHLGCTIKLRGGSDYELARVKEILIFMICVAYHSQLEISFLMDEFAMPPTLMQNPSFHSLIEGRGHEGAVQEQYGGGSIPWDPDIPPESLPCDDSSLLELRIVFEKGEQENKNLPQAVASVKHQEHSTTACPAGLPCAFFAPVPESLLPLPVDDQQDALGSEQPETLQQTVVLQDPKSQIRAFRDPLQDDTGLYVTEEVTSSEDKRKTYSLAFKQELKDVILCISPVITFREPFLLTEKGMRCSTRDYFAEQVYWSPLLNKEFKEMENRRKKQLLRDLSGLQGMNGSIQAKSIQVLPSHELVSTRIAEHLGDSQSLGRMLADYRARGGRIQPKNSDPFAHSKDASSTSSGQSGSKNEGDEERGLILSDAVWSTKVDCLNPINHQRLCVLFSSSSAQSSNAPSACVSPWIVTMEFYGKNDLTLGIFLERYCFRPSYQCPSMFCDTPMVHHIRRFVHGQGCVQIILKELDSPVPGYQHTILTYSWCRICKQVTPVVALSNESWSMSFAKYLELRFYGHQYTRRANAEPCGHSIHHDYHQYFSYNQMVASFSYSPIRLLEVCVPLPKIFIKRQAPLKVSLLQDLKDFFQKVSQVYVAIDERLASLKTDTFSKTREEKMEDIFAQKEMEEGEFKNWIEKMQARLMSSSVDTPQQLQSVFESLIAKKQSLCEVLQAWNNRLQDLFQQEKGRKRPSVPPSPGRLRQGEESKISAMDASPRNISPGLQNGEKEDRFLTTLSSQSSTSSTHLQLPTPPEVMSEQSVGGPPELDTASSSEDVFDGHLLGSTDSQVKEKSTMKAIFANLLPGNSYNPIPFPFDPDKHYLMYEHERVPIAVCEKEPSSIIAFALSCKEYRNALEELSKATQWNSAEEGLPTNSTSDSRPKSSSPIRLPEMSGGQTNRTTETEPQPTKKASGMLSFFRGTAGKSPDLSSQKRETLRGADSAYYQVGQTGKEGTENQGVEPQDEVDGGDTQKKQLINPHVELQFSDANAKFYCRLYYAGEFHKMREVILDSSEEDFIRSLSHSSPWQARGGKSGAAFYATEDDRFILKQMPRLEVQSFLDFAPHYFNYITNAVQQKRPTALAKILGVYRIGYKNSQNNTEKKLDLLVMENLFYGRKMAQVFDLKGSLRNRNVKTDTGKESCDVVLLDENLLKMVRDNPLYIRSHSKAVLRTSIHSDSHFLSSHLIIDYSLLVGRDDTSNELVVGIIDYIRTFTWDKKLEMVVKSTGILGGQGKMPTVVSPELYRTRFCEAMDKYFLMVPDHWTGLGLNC
T1 sequence (P45983 whole entry): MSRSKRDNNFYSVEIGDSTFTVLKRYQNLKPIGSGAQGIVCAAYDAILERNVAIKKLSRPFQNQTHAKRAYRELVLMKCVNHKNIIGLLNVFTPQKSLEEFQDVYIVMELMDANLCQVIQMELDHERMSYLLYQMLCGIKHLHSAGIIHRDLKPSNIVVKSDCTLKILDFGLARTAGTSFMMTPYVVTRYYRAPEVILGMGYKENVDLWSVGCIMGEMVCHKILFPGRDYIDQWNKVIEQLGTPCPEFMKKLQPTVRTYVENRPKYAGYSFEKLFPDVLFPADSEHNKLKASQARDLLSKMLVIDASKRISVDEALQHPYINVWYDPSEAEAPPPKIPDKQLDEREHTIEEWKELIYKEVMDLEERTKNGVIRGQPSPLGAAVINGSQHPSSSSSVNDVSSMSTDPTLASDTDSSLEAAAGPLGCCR
T3 sequence (Q16539 whole entry, the tested form may be a part): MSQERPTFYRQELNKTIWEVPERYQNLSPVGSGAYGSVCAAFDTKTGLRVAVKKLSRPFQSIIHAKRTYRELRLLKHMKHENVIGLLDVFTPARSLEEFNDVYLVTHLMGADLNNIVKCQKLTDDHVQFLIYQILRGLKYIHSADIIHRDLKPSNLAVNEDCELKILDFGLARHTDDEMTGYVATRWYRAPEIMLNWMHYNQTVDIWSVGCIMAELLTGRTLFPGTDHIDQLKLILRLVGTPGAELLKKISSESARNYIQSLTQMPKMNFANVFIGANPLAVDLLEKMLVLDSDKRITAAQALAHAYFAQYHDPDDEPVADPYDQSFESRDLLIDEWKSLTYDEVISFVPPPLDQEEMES
Chain of Mitogen-activated protein kinase 10 (Homo sapiens) (P53779 whole entry): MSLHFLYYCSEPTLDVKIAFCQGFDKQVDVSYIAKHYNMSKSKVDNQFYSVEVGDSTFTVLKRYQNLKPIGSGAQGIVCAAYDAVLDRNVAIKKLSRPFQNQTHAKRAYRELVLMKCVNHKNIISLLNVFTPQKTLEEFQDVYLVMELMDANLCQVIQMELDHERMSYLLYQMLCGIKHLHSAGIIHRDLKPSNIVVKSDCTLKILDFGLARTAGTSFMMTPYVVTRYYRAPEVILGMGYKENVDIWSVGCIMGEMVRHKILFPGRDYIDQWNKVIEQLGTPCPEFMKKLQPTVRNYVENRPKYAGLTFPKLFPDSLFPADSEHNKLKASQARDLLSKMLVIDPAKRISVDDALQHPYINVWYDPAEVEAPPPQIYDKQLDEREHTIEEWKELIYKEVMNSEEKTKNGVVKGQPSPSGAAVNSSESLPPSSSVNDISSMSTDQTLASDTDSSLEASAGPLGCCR

pIC50 [1]: 7.13
pIC50 [2]: 8.40
Compound: CN(C)C/C=C/C(=O)Nc1ccc(C(=O)N2CC[C@H](Nc3nccc(-c4c(-c5cccc(Cl)c5)nn5ccccc45)n3)C2)cc1
Ratio IC50 (Homo sapiens [3]): 19

pIC50 [1]: 7.17
pIC50 [2]: 8.40
Compound: CN(C)C/C=C/C(=O)Nc1ccc(C(=O)N2CC[C@H](Nc3nccc(-c4c(-c5ccc(F)cc5)nn5ccccc45)n3)C2)cc1
Ratio IC50 (Homo sapiens [3]): 17

pIC50 [1]: 7.28
pIC50 [2]: 8.30
Compound: CN(C)C/C=C/C(=O)Nc1ccc(C(=O)N2CCC[C@H](Nc3nccc(-c4c(-c5ccccc5)nn5ccccc45)n3)C2)cc1
Ratio IC50 (Homo sapiens [3]): 10

pIC50 [1]: 6.78
pIC50 [2]: 8.30
Activity [11]: 100%
inhibition [12]: Active
inhibition [13]: Active
inhibition (Homo sapiens [14]): Active
inhibition [15]: Active
inhibition [16]: Active
inhibition [17]: Active
inhibition [18]: Active
inhibition [19]: Active
pKd [20]: 6.57
pIC50 [21]: 6.53
inhibition [22]: Active
inhibition [23]: Active
Compound: CN(C)C/C=C/C(=O)Nc1ccc(C(=O)N2CC[C@H](Nc3nccc(-c4c(-c5ccccc5)nn5ccccc45)n3)C2)cc1
Ratio IC50 (Homo sapiens [3]): 33
inhibition (SUM159PT): Active

Second part, the compound before the results:

Compound: CN(C)C/C=C/C(=O)Nc1ccc(C(=O)NC2CCCC(Nc3nccc(-c4c(-c5ccccc5)nn5ccccc45)n3)C2)cc1 (stereo not given)
pIC50 [1]: 6.32
pIC50 [2]: 7.36
Ratio IC50 (Homo sapiens [3]): 11

Compound: CN(C)C/C=C/C(=O)Nc1ccc(C(=O)N2CCCC[C@@H](Nc3nccc(-c4c(-c5ccccc5)nn5ccccc45)n3)C2)cc1
pIC50 [1]: 6.41
pIC50 [2]: 7.77
Ratio IC50 (Homo sapiens [3]): 23

Compound: Cc1cc(NC(=O)c2cccc(NC(=O)/C=C/CN(C)C)c2)ccc1Nc1nccc(-c2cccnc2)n1
Activity (MM1.S [4]): inactive
Activity (MM1.S [5]): inactive
Activity (MM1.S [6]): inactive
Activity (ANBL-6 [7]): inactive
Activity (ANBL-6 [8]): inactive
Activity [9]: Active
Activity [10]: Active

Compound: CN(C)C/C=C/C(=O)Nc1ccc(C(=O)N2CCCC[C@H](Nc3nccc(-c4c(-c5ccccc5)nn5ccccc45)n3)C2)cc1
pIC50 [1]: 6.59
pIC50 [2]: 7.55
Ratio IC50 (Homo sapiens [3]): 9

Compound: O[C@H]1CC[C@H](Nc2ncc3nc(Nc4c(F)cc(F)cc4F)n([C@H]4CCOC4)c3n2)CC1 [TANZISERTIB]
Activity (MM1.S [24]): inactive
pIC50 [25]: < 4.52
Activity (HAP1): inactive
